# Data: ChEMBL document CHEMBL2384906, “Biological activity, design, synthesis and structure activity relationship of some novel derivatives of curcumin containing sulfonamides” (Eur J Med Chem, 2013)
# The source made the active and inactive calls. No cut-off for these calls is given here.
# Assays:
# [1] = tested on: Salmonella typhi; assay: Antimicrobial activity against Salmonella typhi ATCC 23564 after 24 hrs by broth micro serial dilution method; format: functional, Salmonella enterica subsp. enterica serovar Typhi; conditions: Salmonella enterica, ATCC 23564, 24 h
# [2] = tested on: Pseudomonas aeruginosa; assay: Antimicrobial activity against Pseudomonas aeruginosa ATCC 15499 assessed as diameter of inhibition zone at 20 uM after 24 hrs by Kirby -Baur disc diffusion method; format: functional; conditions: ATCC 15499, 24 h, read-out: DIZ
# Method in brief: (§1)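 Kirby-Bauer disc diffusion was used. Acetone stocks (160 µM) were serially doubled down to 80, 40 and 20 µM. 4 µL of each went onto 5 mm sterile paper discs, which were dried 30 min at 50 °C. Inoculum was 1.5 × 10⁸ CFU/mL diluted to 3 × 10² CFU/mL, and 50 µL was spread on Mueller-Hinton agar. After 24 h at 37 °C the inhibition-zone diameter was measured. Ciprofloxacin served as positive control.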
# [3] = tested on: HCT-116; assay: Cytotoxicity against human HCT116 cells after 24 hrs by MTT assay; format: functional, cell-based
# Method in brief: (§2)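 The MTT assay seeded 5 × 10⁴ cells per well and grew them 24 h in RPMI 1640 with compound at 2.5–200 µM. Medium without cells was the blank and adriamycin the positive control. MTT was added for 4 h at 37 °C, formazan was solubilised, and absorbance was read at 570 nm. IC50 is the concentration that cuts viability 50% against untreated cells.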
# [4] = tested on: Pseudomonas aeruginosa; assay: Antimicrobial activity against Pseudomonas aeruginosa ATCC 15499 after 24 hrs by broth micro serial dilution method; format: functional; conditions: ATCC 15499, 24 h
# Method in brief: (§3)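 This was broth microdilution in autoclaved Mueller-Hinton broth. 150 µL of compound per well was serially diluted […], and 50 µL of test organism was added. Plates were incubated 24 h at 37 °C and optical density was read.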
# [5] = tested on: Bacillus cereus; assay: Antimicrobial activity against Bacillus cereus MTCC 7350 assessed as diameter of inhibition zone at 40 uM after 24 hrs by Kirby -Baur disc diffusion method; format: functional; method in brief: as §1
# [6] = tested on: Salmonella typhi; assay: Antimicrobial activity against Salmonella typhi ATCC 23564 assessed as diameter of inhibition zone at 80 uM after 24 hrs by Kirby -Baur disc diffusion method; format: functional, Salmonella enterica subsp. enterica serovar Typhi; conditions: Salmonella enterica, ATCC 23564, 24 h; read-out: DIZ
# [7] = tested on: Mus musculus; assay: Antiinflammatory activity in mouse assessed as inhibition of carrageenan-induced increase in paw volume at 200 mg/kg administered 1 hr prior to carrageenan challenge measured after 3 hrs relative to control; format: functional
# Method in brief: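 Mice were fasted 2 h and placed in groups of five. Controls received saline i.p. Phenylbutazone was given at 100 mg/kg i.p., curcumin at 200 mg/kg i.p., and derivatives at 200 mg/kg. After 1 h, 0.1 mL of 1% carrageenan in saline was injected subplantar into the right hind paw. Paw volume was followed by plethysmometer for 3 h, and % inhibition was calculated as (Vc − Vt)/Vc × 100.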
# [8] = tested on: Trichoderma viride; assay: Antifungal activity against Trichoderma viride MTCC 1107 assessed as zone of inhibition at 80 uM after 48 hrs by disc diffusion method; format: functional; conditions: MTCC 1107, 48 h, read-out: IZ
# Method in brief: (§4)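 Spores from 4-day potato dextrose agar cultures, suspended in sterile water at 1.5 × 10⁵ CFU/mL. 0.2 mL was spread on potato dextrose agar. 5 mm filter-paper discs soaked with test compound were laid on the lawn. Incubation was 48 h at 28 °C, then the inhibition zone was measured in mm. Fluconazole was the positive control and acetone the negative control.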
# [9] = tested on: Aspergillus niger; assay: Antifungal activity against Aspergillus niger MTCC 1108 after 48 hrs; format: functional; conditions: MTCC 1108, 48 h
# [10] = tested on: Staphylococcus aureus; assay: Antimicrobial activity against Staphylococcus aureus ATCC 11632 assessed as diameter of inhibition zone at 40 uM after 24 hrs by Kirby -Baur disc diffusion method; format: functional; method in brief: as §1
# [11] = tested on: Staphylococcus aureus; assay: Antimicrobial activity against Staphylococcus aureus ATCC 11632 assessed as diameter of inhibition zone at 20 uM after 24 hrs by Kirby -Baur disc diffusion method; format: functional; method in brief: as §1
# [12] = tested on: HeLa; assay: Cytotoxicity against human HeLa cells after 24 hrs by MTT assay; format: functional, cell-based; method in brief: as §2
# [13] = tested on: Aspergillus flavus; assay: Antifungal activity against Aspergillus flavus MTCC 1021 after 48 hrs; format: functional
# [14] = tested on: Trichoderma viride; assay: Antifungal activity against Trichoderma viride MTCC 1107 assessed as zone of inhibition at 40 uM after 48 hrs by disc diffusion method; format: functional; conditions: MTCC 1107, 48 h, read-out: IZ; method in brief: as §4
# [15] = tested on: Staphylococcus aureus; assay: Antimicrobial activity against Staphylococcus aureus ATCC 11632 assessed as diameter of inhibition zone at 80 uM after 24 hrs by Kirby -Baur disc diffusion method; format: functional; conditions: ATCC 11632, 24 h, read-out: DIZ; method in brief: as §1
# [16] = tested on: QG-56; assay: Cytotoxicity against human QG56 cells after 24 hrs by MTT assay; format: functional, cell-based; method in brief: as §2
# [17] = tested on: Pseudomonas aeruginosa; assay: Antimicrobial activity against Pseudomonas aeruginosa ATCC 15499 assessed as diameter of inhibition zone at 80 uM after 24 hrs by Kirby -Baur disc diffusion method; format: functional; conditions: ATCC 15499, 24 h, read-out: DIZ; method in brief: as §1
# [18] = tested on: Salmonella typhi; assay: Antimicrobial activity against Salmonella typhi ATCC 23564 assessed as diameter of inhibition zone at 20 uM after 24 hrs by Kirby -Baur disc diffusion method; format: functional, Salmonella enterica subsp. enterica serovar Typhi; conditions: Salmonella enterica, ATCC 23564, 24 h; read-out: DIZ
# [19] = tested on: Escherichia coli; assay: Antimicrobial activity against Escherichia coli ATCC 35218 assessed as diameter of inhibition zone at 20 uM after 24 hrs by Kirby -Baur disc diffusion method; format: functional; method in brief: as §1
# [20] = tested on: Escherichia coli; assay: Antimicrobial activity against Escherichia coli ATCC 35218 assessed as diameter of inhibition zone at 80 uM after 24 hrs by Kirby -Baur disc diffusion method; format: functional; conditions: ATCC 35218, 24 h, read-out: DIZ; method in brief: as §1
# [21] = tested on: Bacillus cereus; assay: Antimicrobial activity against Bacillus cereus MTCC 7350 assessed as diameter of inhibition zone at 80 uM after 24 hrs by Kirby -Baur disc diffusion method; format: functional; conditions: MTCC 7350, 24 h, read-out: DIZ; method in brief: as §1
# [22] = tested on: Aspergillus flavus; assay: Antifungal activity against Aspergillus flavus MTCC 1021 assessed as zone of inhibition at 80 uM after 48 hrs by disc diffusion method; format: functional; method in brief: as §4
# [23] = tested on: Curvularia lunata; assay: Antifungal activity against Curvularia lunata MTCC 581 after 48 hrs; format: functional; conditions: MTCC 581, 48 h
# [24] = tested on: Bacillus cereus; assay: Antimicrobial activity against Bacillus cereus MTCC 7350 after 24 hrs by broth micro serial dilution method; format: functional; conditions: MTCC 7350, 24 h; method in brief: as §3
# [25] = tested on: Aspergillus niger; assay: Antifungal activity against Aspergillus niger MTCC 1108 assessed as zone of inhibition at 20 uM after 48 hrs by disc diffusion method; format: functional; method in brief: as §4
# [26] = tested on: Aspergillus niger; assay: Antifungal activity against Aspergillus niger MTCC 1108 assessed as zone of inhibition at 80 uM after 48 hrs by disc diffusion method; format: functional; conditions: MTCC 1108, 48 h, read-out: IZ; method in brief: as §4
# [27] = tested on: Curvularia lunata; assay: Antifungal activity against Curvularia lunata MTCC 581 assessed as zone of inhibition at 40 uM after 48 hrs by disc diffusion method; format: functional; method in brief: as §4
# [28] = tested on: Escherichia coli; assay: Antimicrobial activity against Escherichia coli ATCC 35218 assessed as diameter of inhibition zone at 40 uM after 24 hrs by Kirby -Baur disc diffusion method; format: functional; conditions: ATCC 35218, 24 h, read-out: DIZ; method in brief: as §1
# [29] = tested on: Escherichia coli; assay: Antimicrobial activity against Escherichia coli ATCC 35218 after 24 hrs by broth micro serial dilution method; format: functional; conditions: ATCC 35218, 24 h; method in brief: as §3
# [30] = tested on: Salmonella typhi; assay: Antimicrobial activity against Salmonella typhi ATCC 23564 assessed as diameter of inhibition zone at 40 uM after 24 hrs by Kirby -Baur disc diffusion method; format: functional, Salmonella enterica subsp. enterica serovar Typhi; conditions: Salmonella enterica, ATCC 23564, 24 h; read-out: DIZ
# [31] = tested on: Trichoderma viride; assay: Antifungal activity against Trichoderma viride MTCC 1107 after 48 hrs; format: functional; conditions: MTCC 1107, 48 h
# [32] = tested on: Curvularia lunata; assay: Antifungal activity against Curvularia lunata MTCC 581 assessed as zone of inhibition at 80 uM after 48 hrs by disc diffusion method; format: functional; conditions: MTCC 581, 48 h, read-out: IZ; method in brief: as §4
# [33] = tested on: Pseudomonas aeruginosa; assay: Antimicrobial activity against Pseudomonas aeruginosa ATCC 15499 assessed as diameter of inhibition zone at 40 uM after 24 hrs by Kirby -Baur disc diffusion method; format: functional; conditions: ATCC 15499, 24 h, read-out: DIZ; method in brief: as §1
# [34] = tested on: HepG2; assay: Cytotoxicity against human HepG2 cells after 24 hrs by MTT assay; format: functional, cell-based; method in brief: as §2
# [35] = tested on: Trichoderma viride; assay: Antifungal activity against Trichoderma viride MTCC 1107 assessed as zone of inhibition at 20 uM after 48 hrs by disc diffusion method; format: functional; method in brief: as §4
# [36] = tested on: Aspergillus niger; assay: Antifungal activity against Aspergillus niger MTCC 1108 assessed as zone of inhibition at 40 uM after 48 hrs by disc diffusion method; format: functional; method in brief: as §4
# [37] = tested on: Curvularia lunata; assay: Antifungal activity against Curvularia lunata MTCC 581 assessed as zone of inhibition at 20 uM after 48 hrs by disc diffusion method; format: functional; method in brief: as §4
# [38] = tested on: Staphylococcus aureus; assay: Antimicrobial activity against Staphylococcus aureus ATCC 11632 after 24 hrs by broth micro serial dilution method; format: functional; conditions: ATCC 11632, 24 h; method in brief: as §3
structure (smiles),measurement,setting,value
COc1cc(/C=C/C(CC(/C=C/c2ccc(O)c(OC)c2)=N/c2ccc(S(N)(=O)=O)cc2)=N\c2ccc(S(N)(=O)=O)cc2)ccc1O,MIC,[1],40 µM
same,zone of inhibition at 20 µM,[2],9 mm
same,IC50,[3],100 µM
same,MIC,[4],40 µM
same,diameter of the inhibition zone (DIZ),[5],inactive
same,zone of inhibition at 80 µM,[6],16 mm
same,inhibition in vivo at 200 mg/kg,[7],12.9%
same,zone of inhibition at 80 µM,[8],11 mm
same,MIC,[9],> 80 µM
same,diameter of the inhibition zone (DIZ),[10],inactive
same,diameter of the inhibition zone (DIZ),[11],inactive
same,IC50,[12],100 µM
same,MIC,[13],inactive
same,zone of inhibition at 40 µM,[14],10 mm
same,zone of inhibition at 80 µM,[15],10 mm
same,IC50,[16],> 100 µM
same,zone of inhibition at 80 µM,[17],18 mm
same,zone of inhibition at 20 µM,[18],9 mm
same,diameter of the inhibition zone (DIZ),[19],inactive
same,zone of inhibition at 80 µM,[20],12 mm
same,zone of inhibition at 80 µM,[21],11 mm
same,inhibition zone (IZ),[22],inactive
same,MIC,[23],> 80 µM
same,MIC,[24],40 µM
same,inhibition zone (IZ),[25],inactive
same,zone of inhibition at 80 µM,[26],9 mm
same,inhibition zone (IZ),[27],inactive
same,zone of inhibition at 40 µM,[28],10 mm
same,MIC,[29],40 µM
same,zone of inhibition at 40 µM,[30],11 mm
same,MIC,[31],40 µM
same,zone of inhibition at 80 µM,[32],9 mm
same,zone of inhibition at 40 µM,[33],11 mm
same,IC50,[34],> 100 µM
same,inhibition zone (IZ),[35],inactive
same,inhibition zone (IZ),[36],inactive
same,inhibition zone (IZ),[37],inactive
same,MIC,[38],> 80 µM
